Assay outcomes (PubChem)
This is a sample that favours compounds with a hit; in the whole collection about 3.9% have one here.
NS3 helicase inh = HCV NS3 helicase inhibition; NS3 helicase DNA unwinding, Cy5 molecular beacon fluorescence; inhibition, % at 10.9 µM; 290,000 tested, 0.56% active; AID 1800;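 active = inhibition above the mean of all tested compounds plus 3 SD, set per campaign, cut at about 35% in these data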;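 note: 0% = DMSO wells and 100% = thioflavine S control wells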
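Assay system – hepatitis C virus NS3 helicase domain fragment enzyme · Buffer or medium – MOPS pH 6.5, MgCl2, DTT, Tween20, BSA · Reagent – Cy5/quencher beacon DNA duplex and ATP to start · Compound – single 10.9 µM dose · Timing – 1 h at 25 °C · Technique – Cy5 beacon fluorescence read at start and 1 h · Measure – % inhibition of unwinding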
HSF-1 act = increases HSF-1 driven luciferase reporter signal. AID 504408. 300,000 tested, 1.7% active. activation, % at 9 µM. NIH3T3-HGL HSF-1 luciferase reporter, MG132, 8 h; 100% = twice DMSO control signal;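 active = mean replicate activation of at least 50% with a set share of replicates each reaching 50%; inconclusive = only one of those two conditions met; inactive = mean below 50% and too few replicates reaching it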;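 note: 0% = median of the neutral control wells and 100% = twice that signal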
DNA FID counter = fluorescent intercalator displacement, NS3 helicase counter-screen; DNA fluorescent intercalator displacement, fluorescence; inhibition, % at 7.9 µM; 290,000 tested, 0.17% active; AID 1845; in the data active = inhibition above about 37%;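 note: 0% = vehicle and 100% = reference compound; higher means more ethidium bromide displaced from hairpin DNA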
core dimer inh = blocks dimerization of HCV core protein; 300,000 tested, 0.33% active; TR-FRET GST/Flag-core106 dimerization, 1536-well; inhibition, % at 5 µM;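 active = inhibition above the mean of all tested compounds plus 3 SD, set per screening campaign, cut at about 45% in these data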
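test system = GST/Flag-tagged HCV core106 proteins | probe or stimulus = Eu donor and XL665 acceptor anti-tag antibodies | times = compound-protein-antibody incubation 4 h at 22.5 °C | signal = TR-FRET, excitation 340 nm, emission 617 and 671 nm | measure = percent inhibition of core106 dimerization signal | controls = wells lacking GST-core106 and wells with excess unlabelled core106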
HSF1 inhib = HSF1 inhibition; NIH3T3-HGL HSE-luciferase, MG132-induced, luminescence 8 h; active compounds read low; activity change, negative = inhibition, % at 7.5 µM (by protocol); 300,000 tested, 0.77% active;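 active = more than half of replicate wells show activity change below -50%, luminescence cut by over half; inconclusive = some wells, but at most half, below -50%; inactive = no replicate well below -50%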;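 note: luciferase reports HSF-1 transcriptional activity via heat shock element; 0% = median of DMSO wells and -100% = zero luminescence signal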
HSP90 inh = inhibitors of HSP90 luciferase refolding in rabbit reticulocyte lysate. luciferase refolding luminescence, 3 h. inhibition, % at 5.6 µM. 290,000 tested, 0.91% active;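 active = inhibition above the screen-wide mean plus 3 SD, computed separately per campaign, cut at about 16% in these data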;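 note: 0% = DMSO wells and 100% = 60 µM geldanamycin wells; inhibitors lower the luminescence because luciferase stays unfolded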
An asterisk follows results filed as active; ? = inconclusive; nt = no result shown.

SMILES	NS3 helicase inh	HSF-1 act	DNA FID counter	core dimer inh	HSF1 inhib	HSP90 inh
CCCN(CCC)CCNC(=O)CCC(=O)Nc1ccc2nc(N3CCN(C)CC3)cc(C)c2c1	3	-7	16	-3	-1	0
COc1ccc(-c2oc(NC(C)=O)c(C#N)c2-c2ccc(OC)cc2)cc1	-7	6	-9	14	-3	4
O=C1CNC(=S)N1c1nc(-c2ccccc2)cs1	0	52*	0	-4	26	-3
O=C(CCCN1C(=O)/C(=C\c2cccs2)SC1=S)Nc1cccc(C(=O)O)c1	8	10	-9	-5	-6	2
Cc1cc(N2CCN(C)CC2)nc2ccc(NC(=S)N3CCN(c4ccc(F)cc4)CC3)cc12	-16	-5	6	5	-4	-1
CC1(C)CC(=O)C(=Cc2cn(-c3ccccc3)nc2-c2ccccc2)C(=O)C1	nt	147*	nt	4	100	nt
COc1ccc(-c2cc(C(=O)N/N=C/c3ccc(OC)c(COCC(F)(F)C(F)F)c3)c3ccccc3n2)c(OC)c1	12	3	-11	58*	1	-2
COC(=O)CNC(=O)C1Nc2ccccc2C2C=CCC12 (centres undefined)	nt	-6	nt	7	-2	nt
CCN(CC)CCCNC(=O)c1cc(-c2ccccc2)c(N2CCCCC2)s1	-95	41	21	-4	15	0
CCOC(=O)c1c(NC(=O)COc2ccccc2C#N)sc2c1CC(C)(C)NC2(C)C	-75	-50	25	1	-53*	-1
CCN(CC)CCNC(=O)c1ccc(NC(=O)c2ccc(COc3ccccc3)cc2)cc1	-39	-21	38*	nt	-1	16
CC(=O)Cn1ncc(Br)c(Br)c1=O	-4	-94	-1	nt	-94*	1
CCN(CC(=O)NCc1ccc(Cl)cc1)C(=O)CNS(=O)(=O)c1ccc(NC(C)=O)cc1	7	-2	-14	-17	-1	1
CC(C)c1ccc(/C=C2\C(=O)N(CCN3CCOCC3)C(=S)N2C)cc1	10	66*	-7	1	24	1
Cc1cc(C(=O)O)sc1C	-4	16	2	-6	-1	-1
O=C(OCc1ccc(Br)cc1)c1ccncc1	0	-3	14	-4	-1	1
CC(=O)Nc1cccc(C(=O)/C=C/c2ccc(C)cc2)c1	-6	-59	-16	0	-47	13
CCOc1ccc(C(=O)CCC(=O)N2CCN(c3ncccn3)CC2)cc1	12	3	-20	-3	-1	5
Fc1ccccc1-c1ccc(/C=N/Nc2nc3ccccc3[nH]2)o1	-17	384*	-6	-22	379	-2
Cc1ccc(Nc2nc(-c3sc(C)nc3C)cs2)cc1	-14	26	-25	-6	8	-1
C/C(=N\Nc1ccc(F)cc1F)c1ccc(F)cc1	8	-1	2	54*	-5	-1
COc1ccc(NC(=O)n2ncc3c(C)cccc32)cc1OC	12	53*	-22	-6	30	3
O=C(O)CCSc1nc2ccccc2s1	4	-65	1	-3	-63*	12
Cc1ccc(S(=O)(=O)N2CCCCC2)cc1NC(=O)c1ccc2c(c1)OCO2	11	69*	-14	-1	26	-2
Cc1ccc(S(=O)(=O)NC(=NCc2ccccc2)c2ccc(F)cc2)cc1	2	-82	-29	9	-77*	2
SMILES	NS3 helicase inh	HSF-1 act	DNA FID counter	core dimer inh	HSF1 inhib	HSP90 inh
O=C(NCCc1ccccc1)C(c1cccs1)N(C(=O)CCl)c1ccc(Cl)cc1 (centres undefined)	1	-96	-22	2	-95*	1
CS(=O)(=O)c1nc(S(=O)(=O)c2ccc(Cl)cc2)c(N2CCN(CCO)CC2)s1	1	-9	-6	5	-2	-2
CCOc1ccc(C(C)=O)cc1CSc1nnc(-c2ccoc2C)n1N	17	10	-11	46*	-1	-1
Cc1ccc2c(COC(=O)c3ccccc3Br)cc(=O)oc2c1	28	88*	-19	-8	44	3
O=C1C=C(c2ccccc2)CC(c2cccs2)C1n1cnc([N+](=O)[O-])c1 (centres undefined)	12	31	-14	47*	-4	1
CCOc1ccccc1/C=C/c1onc(C)c1S(=O)(=O)N1CCC(C(=O)NC)CC1	-23	6	-46	-4	7	-6
O=C(NC1CCCC1)C(c1ccncc1)N(Cc1ccccc1)C(=O)c1ccc(-c2ccccc2)[nH]1 (centres undefined)	-12	73*	-13	22	44	-6
CC(/C=N/NC(=O)c1cc(-c2ccc(Cl)cc2)nc2ccccc12)=C\c1ccco1	11	-6	-2	88*	-10	5
CS(=O)c1nc(-c2ccc(Br)cc2)cc(-c2ccccc2)c1C#N (centres undefined)	-1	56*	-13	37	40	2
COc1ccc2c(CC(=O)Nc3nccs3)coc2c1	6	72*	11	5	19	-5
Nc1nnnn1CC(=O)N/N=C/C=C/c1ccccc1	-3	5	-1	2	3	-6
CCOc1cc(C(=O)N/N=C/C(Br)=C/c2ccccc2)cc(OCC)c1OCC	-8	87*	-20	17	95	1
CCC(C)(C)NC(=O)/C=C/c1cccs1	8	7	1	-14	6	-1
CC1(C(=O)N2CC3(CC(c4cccc(NC(=O)CC(c5ccccc5)c5ccccc5)c4)=NO3)C[C@@H]2C(N)=O)CC1 (some centres undefined)	nt	-20	nt	10	-2	nt
COc1ccccc1C(=O)N(Cc1ccc(Cl)cc1)C1CCS(=O)(=O)C1 (centres undefined)	7	0	-24	6	7	-5
COc1ccccc1CCNC(=O)C1CCC(=O)N(Cc2ccccc2OC)C1 (centres undefined)	-1	15	-37	-2	9	-3
COC(=O)C(COC(=O)c1c(F)cccc1F)NC(=O)c1c(F)cccc1F (centres undefined)	8	22	1	2	11	3
Cc1ccc2c(COC(=O)c3ccc(C)c(C)c3)cc(=O)oc2c1	7	21	-7	2	-2	3
Cc1ccccc1NC1=NC(=S)N(CC(N)=O)C12CCOC(C)(C)C2 (centres undefined)	19	14	-8	3	-3	0
O=C1CN(C(=O)COc2ccccc2)CCN1	2	-3	-2	0	-6	-3
COc1ccc(OC)c(NC(=O)C(CCSC)NS(=O)(=O)c2cccs2)c1 (centres undefined)	15	5	-21	-3	0	-4
